# Results reported in ChEMBL document CHEMBL1154178, “Puupehanol, a sesquiterpene-dihydroquinone derivative from the marine sponge Hyrtios sp” (Bioorg Med Chem Lett, 2009).
# Active and inactive are the calls of the source. The calls are words filed in the database; no cut-off is given here.
# Key:
# Assay type in all cases: functional, organism-based
# [1] = system: Cryptococcus neoformans; assay: Antifungal activity against Cryptococcus neoformans ATCC 90113 after 72 hrs by two fold serial dilution technique at 20 ug/mL
# In short: (§1)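 Top concentration in the dilution series was 20 µg/mL.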
# [2] = system: Nakaseomyces glabratus; assay: Antifungal activity against Candida glabrata ATCC 90030 after 48 hrs by two fold serial dilution technique at 20 ug/mL; in short: as §1
# [3] = system: Pichia kudriavzevii; assay: Antifungal activity against Candida krusei ATCC 6258 after 48 hrs by two fold serial dilution technique at 20 ug/mL; in short: as §1
# [4] = system: Aspergillus fumigatus; assay: Antifungal activity against Aspergillus fumigatus ATCC 90906 after 48 hrs by two fold serial dilution technique at 20 ug/mL; in short: as §1
# [5] = system: Candida albicans; assay: Antifungal activity against Candida albicans ATCC 90028 after 48 hrs by two fold serial dilution technique at 20 ug/mL; in short: as §1
# [6] = system: Nakaseomyces glabratus; assay: Antifungal activity against Candida glabrata ATCC 90030 after 48 hrs by two fold serial dilution technique; settings: ATCC 90030, 48 h; in short: as §1
# [7] = system: Aspergillus fumigatus; assay: Antifungal activity against Aspergillus fumigatus ATCC 90906 after 48 hrs by two fold serial dilution technique
# [8] = system: Cryptococcus neoformans; assay: Antifungal activity against Cryptococcus neoformans ATCC 90113 after 72 hrs by two fold serial dilution technique; settings: ATCC 90113, 72 h; in short: as §1
# [9] = system: Candida albicans; assay: Antifungal activity against Candida albicans ATCC 90028 after 48 hrs by two fold serial dilution technique; settings: ATCC 90028, 48 h
# [10] = system: Pichia kudriavzevii; assay: Antifungal activity against Candida krusei ATCC 6258 after 48 hrs by two fold serial dilution technique; settings: ATCC 6258, 48 h
IC50 [8] [µg/mL],MIC [8] [µg/mL],SMILES,Activity [2],Activity [3],Activity [4],Activity [5],IC50 [6] [µg/mL],MFC [6] [µg/mL],MIC [6] [µg/mL],"IC50 ([7]; ATCC 90906, 48 h) [µg/mL]",MFC [8] [µg/mL],IC50 [9] [µg/mL],IC50 [10] [µg/mL],further results
–,–,CC1(C)CCC[C@]2(C)[C@H]3C=C4C(=CC(=O)[C@H](O)[C@@H]4O)O[C@@]3(C)CC[C@@H]12,inactive,inactive,inactive,inactive,–,–,–,–,–,–,–,Activity [1]: inactive
5.73,10,CC1(C)CCC[C@]2(C)[C@H]3C=C4C(=CC(=O)C(O)=C4Cl)O[C@@]3(C)CC[C@@H]12 [CHLOROPUUPEHENONE],inactive,inactive,inactive,inactive,–,–,–,–,20,–,–,–
0.38,0.63,CC1(C)CCC[C@]2(C)[C@H]3C=C4C=C(O)C(=O)C=C4O[C@@]3(C)CC[C@@H]12 [PUUPEHENONE],–,–,–,–,2.67,10,10,5.63,1.25,3.02,1.49,"MFC [7]: inactive; MIC ([7]; ATCC 90906, 48 h): 10 µg/mL; MFC [9]: 10 µg/mL; MIC [9]: 10 µg/mL; MFC [10]: 2.5 µg/mL; MIC [10]: 2.5 µg/mL"

SMILES,IC50 [8] [µg/mL],MIC [8] [µg/mL],Activity [2],Activity [3],Activity [4],Activity [5],IC50 [6] [µg/mL],MFC [6] [µg/mL],MIC [6] [µg/mL],"IC50 ([7]; ATCC 90906, 48 h) [µg/mL]",MFC [8] [µg/mL],IC50 [9] [µg/mL],IC50 [10] [µg/mL],further results
C[C@@H]1[C@H](O)[C@@H](C)/C=C/C=C/C=C/C=C/C=C/C=C/C=C/[C@H](O[C@@H]2O[C@H](C)[C@@H](O)[C@H](N)[C@@H]2O)C[C@@H]2O[C@](O)(C[C@@H](O)C[C@@H](O)[C@H](O)CC[C@@H](O)C[C@@H](O)CC(=O)O[C@H]1C)C[C@H](O)[C@H]2C(=O)O [AMPHOTERICIN B],0.34,0.63,–,–,–,–,0.29,0.63,0.63,1.02,0.63,0.26,0.699,"MFC ([7]; ATCC 90906, 48 h): 5 µg/mL"
